# Measurements published in ChEMBL document CHEMBL5154945, “Discovery and Optimization of Pyrrolopyrimidine Derivatives as Selective Disruptors of the Perinucleolar Compartment, a Marker of Tumor Progression toward Metastasis” (J Med Chem, 2022).
# Experiments:
# PC-3M [1] = test: Antiproliferative activity against human PC-3M cells expressing PTB/GFP fusion protein assessed as cell growth inhibition at < 100 nM and measured every four hrs for 130 hrs by IncuCyte zoom live cell analysis; type: functional, cell-based; details: DDE = dose-dependent effect
# In short: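 PC3M cells stably expressing GFP-PTB, grown in DMEM with 10% FBS and 1% penicillin/streptomycin, seeded at 1.25×10^4 cells/ml in 384-well plates and left overnight at 37 °C, 5% CO2. Compound added in DMEM to give 11 final concentrations from 10 nM to 20 μM. Brightfield images were taken every 4 h for about 130 h and scored as percent confluence.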
# PC-3M [2] = test: Cytotoxicity against human PC-3M cells expressing PTB/GFP fusion protein assessed as reduction in ATP level at 20 uM and measured after 24 to 48 hrs by ATPlite luminescence assay; type: toxicity, cell-based; details: time 24-48 hrs
# PC-3M [3] = test: Antiproliferative activity against human PC-3M cells expressing PTB/GFP fusion protein assessed as reduction of nucleolar volume at 1 to 30 uM measured after 24 hrs by Nucleolar-id Green Detection based confocal microscopic analysis; type: functional, cell-based; details: dose 1-30 µM, DDE = dose-dependent effect
# In short: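 PC-3M cells grown in RPMI 1640 with 10% FBS and penicillin/streptomycin, trypsinized at 70% confluence, and seeded at 2×10^5 cells/mL overnight at 37 °C, 5% CO₂. Medium replaced with compound or 1% DMSO for 24 h. Nucleoli stained with Nucleolar-ID Green and nuclei with Hoechst 33342, then imaged by confocal microscopy. Bright green objects in three images per condition normalized to nuclei count; vehicle set to 100.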
# CCRF-CEM = test: Anticancer activity against human CCRF-CEM cells assessed as cell growth inhibition; type: functional, cell-based; details: dose 1-100 µM, DDE = dose-dependent effect
# HL-60(TB) = test: Anticancer activity against human HL-60(TB) cells assessed as cell growth inhibition; type: functional, cell-based; details: dose 1-100 µM, DDE = dose-dependent effect
# K562 = test: Anticancer activity against human K562 cells assessed as cell growth inhibition; type: functional, cell-based; details: dose 1-100 µM, DDE = dose-dependent effect
# MOLT-4 = test: Anticancer activity against human MOLT-4 cells assessed as cell growth inhibition; type: functional, cell-based; details: dose 1-100 µM, DDE = dose-dependent effect
# RPMI-8226 = test: Anticancer activity against human RPMI-8226 cells assessed as cell growth inhibition; type: functional, cell-based; details: dose 1-100 µM, DDE = dose-dependent effect
# SR = test: Anticancer activity against human SR cells assessed as cell growth inhibition; type: functional, cell-based; details: dose 1-100 µM, DDE = dose-dependent effect
# A549 = test: Anticancer activity against human A549 cells assessed as cell growth inhibition; type: functional, cell-based; details: dose 1-100 µM, DDE = dose-dependent effect
# EKVX = test: Anticancer activity against human EKVX cells assessed as cell growth inhibition; type: functional, cell-based; details: dose 1-100 µM, DDE = dose-dependent effect
# HOP-62 = test: Anticancer activity against human HOP-62 cells assessed as cell growth inhibition; type: functional, cell-based; details: dose 1-100 µM, DDE = dose-dependent effect
# NCI-H226 = test: Anticancer activity against human NCI-H226 cells assessed as cell growth inhibition; type: functional, cell-based; details: dose 1-100 µM, DDE = dose-dependent effect
# NCI-H23 = test: Anticancer activity against human NCI-H23 cells assessed as cell growth inhibition; type: functional, cell-based; details: dose 1-100 µM, DDE = dose-dependent effect
# NCI-H322M = test: Anticancer activity against human NCI-H322M cells assessed as cell growth inhibition; type: functional, cell-based; details: dose 1-100 µM, DDE = dose-dependent effect
# NCI-H460 = test: Anticancer activity against human NCI-H460 cells assessed as cell growth inhibition; type: functional, cell-based; details: dose 1-100 µM, DDE = dose-dependent effect
# NCI-H522 = test: Anticancer activity against human NCI-H522 cells assessed as cell growth inhibition; type: functional, cell-based; details: dose 1-100 µM, DDE = dose-dependent effect
# COLO 205 = test: Anticancer activity against human COLO 205 cells assessed as cell growth inhibition; type: functional, cell-based; details: dose 1-100 µM, DDE = dose-dependent effect
# HCC 2998 = test: Anticancer activity against human HCC 2998 cells assessed as cell growth inhibition; type: functional, cell-based; details: dose 1-100 µM, DDE = dose-dependent effect
# HCT-116 = test: Anticancer activity against human HCT-116 cells assessed as cell growth inhibition; type: functional, cell-based; details: dose 1-100 µM, DDE = dose-dependent effect
# HCT-15 = test: Anticancer activity against human HCT-15 cells assessed as cell growth inhibition; type: functional, cell-based; details: dose 1-100 µM, DDE = dose-dependent effect
# HT-29 = test: Anticancer activity against human HT-29 cells assessed as cell growth inhibition; type: functional, cell-based; details: dose 1-100 µM, DDE = dose-dependent effect
# KM12 = test: Anticancer activity against human KM12 cells assessed as cell growth inhibition; type: functional, cell-based; details: dose 1-100 µM, DDE = dose-dependent effect
# SW-620 = test: Anticancer activity against human SW-620 cells assessed as cell growth inhibition; type: functional, cell-based; details: dose 1-100 µM, DDE = dose-dependent effect
# SF-268 = test: Anticancer activity against human SF-268 cells assessed as cell growth inhibition; type: functional, cell-based; details: dose 1-100 µM, DDE = dose-dependent effect
# SF-295 = test: Anticancer activity against human SF-295 cells assessed as cell growth inhibition; type: functional, cell-based; details: dose 1-100 µM, DDE = dose-dependent effect
# SF-539 = test: Anticancer activity against human SF-539 cells assessed as cell growth inhibition; type: functional, cell-based; details: dose 1-100 µM, DDE = dose-dependent effect
# SNB-19 = test: Anticancer activity against human SNB-19 cells assessed as cell growth inhibition; type: functional, cell-based; details: dose 1-100 µM, DDE = dose-dependent effect
# SNB-75 = test: Anticancer activity against human SNB-75 cells assessed as cell growth inhibition; type: functional, cell-based; details: dose 1-100 µM, DDE = dose-dependent effect
# U-251 = test: Anticancer activity against human U-251 cells assessed as cell growth inhibition; type: functional, cell-based; details: dose 1-100 µM, DDE = dose-dependent effect
# LOX IMVI = test: Anticancer activity against human LOX IMVI cells assessed as cell growth inhibition; type: functional, cell-based; details: dose 1-100 µM, DDE = dose-dependent effect
# Malme-3M = test: Anticancer activity against human Malme-3M cells assessed as cell growth inhibition; type: functional, cell-based; details: dose 1-100 µM, DDE = dose-dependent effect
# M14 = test: Anticancer activity against human M14 cells assessed as cell growth inhibition; type: functional, cell-based; details: dose 1-100 µM, DDE = dose-dependent effect
# MDA-MB-435 = test: Anticancer activity against human MDA-MB-435 cells assessed as cell growth inhibition; type: functional, cell-based; details: dose 1-100 µM, DDE = dose-dependent effect
# SK-MEL-2 = test: Anticancer activity against human SK-MEL-2 cells assessed as cell growth inhibition; type: functional, cell-based; details: dose 1-100 µM, DDE = dose-dependent effect
# SK-MEL-28 = test: Anticancer activity against human SK-MEL-28 cells assessed as cell growth inhibition; type: functional, cell-based; details: dose 1-100 µM, DDE = dose-dependent effect
# SK-MEL-5 = test: Anticancer activity against human SK-MEL-5 cells assessed as cell growth inhibition; type: functional, cell-based; details: dose 1-100 µM, DDE = dose-dependent effect
# UACC-257 = test: Anticancer activity against human UACC-257 cells assessed as cell growth inhibition; type: functional, cell-based; details: dose 1-100 µM, DDE = dose-dependent effect
# UACC-62 = test: Anticancer activity against human UACC-62 cells assessed as cell growth inhibition; type: functional, cell-based; details: dose 1-100 µM, DDE = dose-dependent effect
# IGROV-1 = test: Anticancer activity against human IGROV-1 cells assessed as cell growth inhibition; type: functional, cell-based; details: dose 1-100 µM, DDE = dose-dependent effect
# OVCAR-3 = test: Anticancer activity against human OVCAR-3 cells assessed as cell growth inhibition; type: functional, cell-based; details: dose 1-100 µM, DDE = dose-dependent effect
# OVCAR-4 = test: Anticancer activity against human OVCAR-4 cells assessed as cell growth inhibition; type: functional, cell-based; details: dose 1-100 µM, DDE = dose-dependent effect
# OVCAR-5 = test: Anticancer activity against human OVCAR-5 cells assessed as cell growth inhibition; type: functional, cell-based; details: dose 1-100 µM, DDE = dose-dependent effect
# OVCAR-8 = test: Anticancer activity against human OVCAR-8 cells assessed as cell growth inhibition; type: functional, cell-based; details: dose 1-100 µM, DDE = dose-dependent effect
# NCI/ADR-RES = test: Anticancer activity against human NCI/ADR-RES cells assessed as cell growth inhibition; type: functional, cell-based; details: dose 1-100 µM, DDE = dose-dependent effect
# SK-OV-3 = test: Anticancer activity against human SK-OV-3 cells assessed as cell growth inhibition; type: functional, cell-based; details: dose 1-100 µM, DDE = dose-dependent effect
# 786-0 = test: Anticancer activity against human 786-0 cells assessed as cell growth inhibition; type: functional, cell-based; details: dose 1-100 µM, DDE = dose-dependent effect
# A498 = test: Anticancer activity against human A498 cells assessed as cell growth inhibition; type: functional, cell-based; details: dose 1-100 µM, DDE = dose-dependent effect
# ACHN = test: Anticancer activity against human ACHN cells assessed as cell growth inhibition; type: functional, cell-based; details: dose 1-100 µM, DDE = dose-dependent effect
# CAKI-1 = test: Anticancer activity against human CAKI-1 cells assessed as cell growth inhibition; type: functional, cell-based; details: dose 1-100 µM, DDE = dose-dependent effect
# RXF 393 = test: Anticancer activity against human RXF 393 cells assessed as cell growth inhibition; type: functional, cell-based; details: dose 1-100 µM, DDE = dose-dependent effect
# SN12C = test: Anticancer activity against human SN12C cells assessed as cell growth inhibition; type: functional, cell-based; details: dose 1-100 µM, DDE = dose-dependent effect
# TK-10 = test: Anticancer activity against human TK-10 cells assessed as cell growth inhibition; type: functional, cell-based; details: dose 1-100 µM, DDE = dose-dependent effect
# UO-31 = test: Anticancer activity against human UO-31 cells assessed as cell growth inhibition; type: functional, cell-based; details: dose 1-100 µM, DDE = dose-dependent effect
# PC-3 = test: Anticancer activity against human PC-3 cells assessed as cell growth inhibition; type: functional, cell-based; details: dose 1-100 µM, DDE = dose-dependent effect
# DU-145 = test: Anticancer activity against human DU-145 cells assessed as cell growth inhibition; type: functional, cell-based; details: dose 1-100 µM, DDE = dose-dependent effect
# MCF7 = test: Anticancer activity against human MCF7 cells assessed as cell growth inhibition; type: functional, cell-based; details: dose 1-100 µM, DDE = dose-dependent effect
# MDA-MB-231 = test: Anticancer activity against human MDA-MB-231 cells assessed as cell growth inhibition; type: functional, cell-based; details: dose 1-100 µM, DDE = dose-dependent effect
# Hs-578T = test: Anticancer activity against human Hs-578T cells assessed as cell growth inhibition; type: functional, cell-based; details: dose 1-100 µM, DDE = dose-dependent effect
# BT-549 = test: Anticancer activity against human BT-549 cells assessed as cell growth inhibition; type: functional, cell-based; details: dose 1-100 µM, DDE = dose-dependent effect
# T47D = test: Anticancer activity against human T47D cells assessed as cell growth inhibition; type: functional, cell-based; details: dose 1-100 µM, DDE = dose-dependent effect
# MDA-MB-468 = test: Anticancer activity against human MDA-MB-468 cells assessed as cell growth inhibition; type: functional, cell-based; details: dose 1-100 µM, DDE = dose-dependent effect
# PC-3M [4] = test: Inhibition of cell migration at human PC-3M cells measured after 5 days by Hoechst 33342 staining based microscopic method; type: functional; details: 120 h
compound,measurement,setting,value
N=c1c2c(-c3ccccc3)c(-c3ccccc3)n(Cc3ccccc3)c2ncn1CCCO,Activity,PC-3M [1],Dde
same,Activity,PC-3M [2],Toxic
same,Activity,PC-3M [3],Dde
same,Activity,CCRF-CEM,Dde
same,Activity,HL-60(TB),Dde
same,Activity,K562,Dde
same,Activity,MOLT-4,Dde
same,Activity,RPMI-8226,Dde
same,Activity,SR,Dde
same,Activity,A549,Dde
same,Activity,EKVX,Dde
same,Activity,HOP-62,Dde
same,Activity,NCI-H226,Dde
same,Activity,NCI-H23,Dde
same,Activity,NCI-H322M,Dde
same,Activity,NCI-H460,Dde
same,Activity,NCI-H522,Dde
same,Activity,COLO 205,Dde
same,Activity,HCC 2998,Dde
same,Activity,HCT-116,Dde
same,Activity,HCT-15,Dde
same,Activity,HT-29,Dde
same,Activity,KM12,Dde
same,Activity,SW-620,Dde
same,Activity,SF-268,Dde
same,Activity,SF-295,Dde
same,Activity,SF-539,Dde
same,Activity,SNB-19,Dde
same,Activity,SNB-75,Dde
same,Activity,U-251,Dde
same,Activity,LOX IMVI,Dde
same,Activity,Malme-3M,Dde
same,Activity,M14,Dde
same,Activity,MDA-MB-435,Dde
same,Activity,SK-MEL-2,Dde
same,Activity,SK-MEL-28,Dde
same,Activity,SK-MEL-5,Dde
same,Activity,UACC-257,Dde
same,Activity,UACC-62,Dde
same,Activity,IGROV-1,Dde
same,Activity,OVCAR-3,Dde
same,Activity,OVCAR-4,Dde
same,Activity,OVCAR-5,Dde
same,Activity,OVCAR-8,Dde
same,Activity,NCI/ADR-RES,Dde
same,Activity,SK-OV-3,Dde
same,Activity,786-0,Dde
same,Activity,A498,Dde
same,Activity,ACHN,Dde
same,Activity,CAKI-1,Dde
same,Activity,RXF 393,Dde
same,Activity,SN12C,Dde
same,Activity,TK-10,Dde
same,Activity,UO-31,Dde
same,Activity,PC-3,Dde
same,Activity,DU-145,Dde
same,Activity,MCF7,Dde
same,Activity,MDA-MB-231,Dde
same,Activity,Hs-578T,Dde
same,Activity,BT-549,Dde
same,Activity,T47D,Dde
same,Activity,MDA-MB-468,Dde
O=C(Nc1cccnc1)c1cccs1,AC50,PC-3M [4],1980 nM
